The subject of assay [1] is SGC-7901. The experiment in a line: Induction of morphological changes in human SGC7901 cells assessed as appearance of round shaped cells at 7.5 uM incubated for 36 hrs by microscopic analysis. It is filed as functional, cell-based. The method, boiled down: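 Cells seeded at 2 × 10^5 per well and grown 24 h. Medium then replaced with compound-containing medium. After 36 h co-culture, morphology inspected by light microscopy.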

Assay [2] deals with GISTT1. Briefly: Down regulation of c-kit gene expression at translational level in human GIST-T1 cells at 5 uM. It counts as functional, cell-based.
The subject of assay [3] is GISTT1. Briefly: Antiproliferative activity against human GIST-T1 cells. It is filed as functional, cell-based.
In assay [4] the test system is SGC-7901. Briefly: Inhibition of cell migration in human SGC7901 cells at 1.5 uM incubated for 48 hrs by inverted fluorescence microscope based scratch wound healing assay. It is filed as functional. The method, boiled down: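 20 × 10^4 cells per well grown to 80% confluence. Wound scratched with a pipette tip, washed twice with PBS and photographed under an inverted fluorescence microscope. Cells then held in serum-free medium with compound for 48 h. Migration measured as distance moved from the wound edge; mean ± SD, n = 3.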

In assay [5] the test system is SGC-7901. The experiment in a line: Induction of apoptosis in human SGC7901 cells assessed as viable cells at 15 uM incubated for 36 hrs by Annexin V-FITC/propidium iodide staining-based flow cytometric analysis (reference value: 93.2 %). It counts as functional. To be noted: read-out: Activity. For orientation: A flow cytometer gives signals particle by particle.

Assay [6] deals with A549. The experiment in a line: Induction of apoptosis in human A549 cells assessed as viable cells at 7.5 uM incubated for 36 hrs by Annexin V-FITC/propidium iodide staining-based flow cytometric analysis (reference value: 97.9 %). It is filed as functional. The settings on record: read-out: Activity.
Assay [7] relates to A549. The experiment in a line: Induction of apoptosis in human A549 cells assessed as late apoptotic cells at 7.5 uM incubated for 36 hrs by Annexin V-FITC/propidium iodide staining-based flow cytometric analysis (reference value: 0.41 %). It is filed as functional.
Assay [8] concerns A549. Briefly: Induction of apoptosis in human A549 cells assessed as early apoptotic cells at 15 uM incubated for 36 hrs by Annexin V-FITC/propidium iodide staining-based flow cytometric analysis (reference value: 1.41 %). It is filed as functional.
The test system of another assay is dsDNA. The experiment in a line: Binding affinity to 5'-AGGGGAGGCGAGGAGGGGCGTGGCCGG-3'/3'-TCCCCTCCGCTCCTCCCCGCACCGGCC-5' dsDNA (unknown origin) by circular dichroism spectroscopic analysis. It is filed as nucleic-acid assay. To be noted: Homo sapiens. The method, boiled down: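 Target duplex annealed at 95 °C, held 24 h in pH 7.0 buffer (10 mM sodium cacodylate, 100 mM NaCl, 0.5% DMSO), then degassed. Compound titrated in at compound:DNA ratios 0.0–3.0, room temperature, 15 min equilibration per addition. CD read 225–400 nm in a 5 mm quartz cell at 100 nm/min, 5.0 nm bandwidth. Average of three parallel runs.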
For orientation: CD spectra are sensitive to the conformation of chiral molecules.

The source made the active and inactive calls. The calls are words filed in the database; no cut-off is given here.

From ChEMBL document CHEMBL4765441, “Design, synthesis and anti-cancer activity of pyrrole-imidazole polyamides through target-downregulation of c-kit gene expression” (Eur J Med Chem, 2020) come the findings set out here.

As a reminder, the inhibition is the relative decrease from the control value, in per cent. Higher therefore signals a response far below the control. On to `CC(=O)Nc1cn(C)c(C(=O)Nc2cn(C)c(C(=O)Nc3cc(C(=O)Nc4cn(C)c(C(=O)NCCC(=O)Nc5cn(C)c(C(=O)Nc6cn(C)c(C(=O)NCC[C@@H](N)C(=O)Nc7cc(C(=O)Nc8cc(C(=O)NC[C@@H](O)CC(=O)Nc9cc(C(=O)Nc%10cn(C)c(C(=O)Nc%11cc(C(=O)Nc%12cc(C(=O)NCCC(=O)NCCCN(C)C)n(C)c%12)n(C)c%11)n%10)n(C)c9)n(C)c8)n(C)c7)n6)n5)n4)n(C)c3)n2)n1.Cl.Cl`, for which the result with SGC-7901 [1], with GISTT1 [2], in the assay with GISTT1 [3] and in the assay with dsDNA was Active. For the same molecule, testing at 1.5 µM in the assay with SGC-7901 [4] gave an inhibition of 85.7%. Further, the viability at 15 µM in the assay on SGC-7901 [5] came to 43.6%. For the same molecule, the viability at 7.5 µM with A549 [6] was 60.5%. The Activity with A549 [7] was 14.1%; in the assay on A549 [8], 28.9%.
